From PubChem
GASC1 inh = inhibitors of human demethylase GASC-1 KDM4C; AID 720574; actives 0.15% (n = 96,000); inhibition, % at 12.5 µM; GST-KDM4C 2-372, H3K9me3 peptide, LANCE TR-FRET;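 active = mean replicate inhibition above about 25%, with at least 55% of replicates also reaching it, limit read from the data, passing the limit was not always enough; inconclusive = only one of those two conditions met; inactive = neither condition met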
Target sequence (Q9H3R0 2-372 limits assumed): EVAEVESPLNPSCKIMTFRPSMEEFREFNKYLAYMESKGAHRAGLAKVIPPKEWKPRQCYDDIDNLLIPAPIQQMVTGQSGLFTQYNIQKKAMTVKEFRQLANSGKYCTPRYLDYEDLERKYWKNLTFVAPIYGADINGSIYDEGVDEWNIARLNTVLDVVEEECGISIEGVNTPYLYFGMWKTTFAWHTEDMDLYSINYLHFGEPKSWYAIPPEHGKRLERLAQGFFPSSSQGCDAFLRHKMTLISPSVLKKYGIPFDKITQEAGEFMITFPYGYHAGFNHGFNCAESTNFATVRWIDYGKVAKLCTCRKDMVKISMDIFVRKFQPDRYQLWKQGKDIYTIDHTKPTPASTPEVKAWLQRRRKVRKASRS
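reagent = H3K9me3 peptide substrate, Fe(II), 2-oxoglutarate | system = GST-tagged GASC-1 (JMJD2C) catalytic fragment, aa 2-372 | amount = enzyme final amount 10 nM | read-out = Fall in 671/618 emission ratio as inhibition | medium = HEPES buffer, pH 7.5, plus ascorbate | schedule = 30 min reaction, 60 min detection, RT | measured by = LANCE TR-FRET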
T cruzi growth-1 = T. cruzi proliferation inhibition; T. cruzi beta-gal in NIH3T3, GalScreen luminescence, 90 h; inhibition, % at 8.34 µM; actives 5.9% (n = 77,000); AID 624255;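 active = mean inhibition above about 93%, with at least 55% of replicates each passing it, limit read from the data, passing the limit was not always enough; inconclusive = only one of those two conditions holds; inactive = neither condition holds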
Pf Dd2 inh = P. falciparum Dd2 growth inhibition; SYBR Green, 72 h; active compounds read low; activity change, % at 10 µM; actives 2.3% (n = 94,000); AID 1159554; in the data active = activity change below about -80%; inconclusive = no clear call, values can overlap the other calls
IDH1 mut inh = IDH1 R132H (human) inhibition; IDH1 R132H reductase, diaphorase/resazurin fluorescence, 60 min; AID 624101; inhibition, % at 10 µM; actives 0.18% (n = 70,000); in the data active = inhibition above about 34%; inconclusive = no clear call, values can overlap the other calls; inactive = below about 11%
T cruzi growth-2 = blocks T. cruzi growth in NIH3T3 host cells; shares compounds with T cruzi growth-1; T. cruzi beta-gal in NIH3T3, GalScreen luminescence, 90 h; inhibition, % at 8.35 µM; actives 72% (n = 5,600);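 active = mean replicate inhibition above about 95% and at least 55% of replicates individually reaching it, limit read from the data; inconclusive = only one of the two criteria is met; inactive = neither criterion is met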
T cruzi growth-3 = Trypanosoma cruzi proliferation inhibition. T. cruzi beta-gal in NIH3T3, GalScreen luminescence, 90 h. shares compounds with T cruzi growth-1. inhibition, % at 2.09 µM. AID 651740. actives 21% (n = 5,600);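 active = mean inhibition above about 95%, with at least 55% of replicates also reaching it, limit read from the data; inconclusive = meets just one of the two conditions; inactive = meets neither condition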
3T3 cytotox = NIH/3T3 (mouse) viability loss. shares compounds with T cruzi growth-1. cytotoxicity (signal decrease), % at 8.35 µM. NIH/3T3 viability, CellTiter-Glo ATP luminescence, 90 h. actives 14% (n = 5,600);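 active = mean signal decrease across replicates above about 35% based on untreated-well scatter, with enough replicates individually passing, limit read from the data; inconclusive = no rule stated though some were filed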
NIH3T3 tox 2 = NIH/3T3 (mouse) viability loss | shares compounds with T cruzi growth-1 | actives 56% (n = 5,600) | inhibition, % at 24.9 µM | NIH/3T3 viability, CellTiter-Glo ATP luminescence, 90 h;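 active = mean loss of cell viability signal at or above a set limit, and enough replicates individually reaching it; inconclusive = meets only the mean limit or only the replicate share; inactive = meets neither condition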
Hits are given with their value; – = inactive; ? = inconclusive; · = not tested or not shown. In the library only some 5.8% were active in any assay of this set; here they are far more common.

SMILES	GASC1 inh	T cruzi growth-1	Pf Dd2 inh	IDH1 mut inh	T cruzi growth-2	T cruzi growth-3	3T3 cytotox	NIH3T3 tox 2
O=C(C[C@@H]1CC[C@H]2[C@@H](COC[C@H](O)CN2Cc2ccc(Cl)cc2)O1)Nc1nccs1	–	–	–	·	·	·	·	·
Cc1ccccc1-c1ccc2c(c1)O[C@H](CN(C)C(=O)Nc1ccccc1)[C@@H](C)CN([C@@H](C)CO)S2(=O)=O	–	92	–	–	102	–	?	64
CO[C@H]1CN(C)C(=O)c2cc(NS(=O)(=O)c3cccc(F)c3)ccc2OC[C@@H](C)N(Cc2cc(F)ccc2F)C[C@@H]1C	–	112.2	–	–	110.1	–	–	–
Cc1ccc(-c2ccc3c(c2)O[C@H](CN(C)C(=O)NC(C)C)[C@@H](C)CN([C@H](C)CO)S3(=O)=O)cc1	–	–	–	–	·	·	·	·
C[C@H](CO)N1C[C@H](C)[C@@H](CN(C)Cc2ccc(C(=O)Nc3ccccc3N)cc2)Oc2c(NS(=O)(=O)c3ccccc3)cccc2C1=O	–	·	–	–	·	·	·	·
C[C@@H]1CN([C@@H](C)CO)C(=O)c2cc(NC(=O)c3ccncc3)ccc2O[C@@H](C)CCCCO[C@H]1CN(C)C(=O)Nc1cccc2ccccc12	–	–	–	–	·	·	·	·
C[C@@H]1CN([C@@H](C)CO)C(=O)c2cc(NC(=O)Nc3ccccc3)ccc2O[C@@H](C)CCCCO[C@H]1CN(C)CC1CCCCC1	–	97	–	–	–	–	–	–
C[C@@H]1CN([C@H](C)CO)S(=O)(=O)c2ccc(-c3ccncc3)cc2O[C@H]1CN(C)C(=O)c1ccc2c(c1)OCO2	–	105	–	–	101	–	–	44
COc1ccc(NC(=O)N(C)C[C@@H]2Oc3c(NC(=O)CCCCCC(=O)Nc4ccccc4N)cccc3C(=O)N([C@@H](C)CO)C[C@@H]2C)cc1	–	·	–	–	·	·	·	·
C[C@H](CO)N1C[C@H](C)[C@@H](CN(C)Cc2ccccc2)Oc2ccc(NC(=O)Nc3ccccc3)cc2C1=O	–	–	–	–	·	·	·	·
Cc1ccc(S(=O)(=O)Nc2ccc3c(c2)C(=O)N([C@@H](C)CO)C[C@H](C)[C@H](CN(C)S(=O)(=O)c2ccc(F)cc2)OCCCC[C@@H](C)O3)cc1	–	?	–	–	104.7	–	–	31.6
C[C@@H]1CCCCO[C@@H](CN(C)S(=O)(=O)c2ccccc2)[C@H](C)CN([C@H](C)CO)C(=O)c2cc(NS(=O)(=O)c3ccc(Cl)cc3)ccc2O1	–	110	–	·	101	?	–	–
C[C@@H]1CCCCO[C@H](CN(C)Cc2ccc(Cl)c(Cl)c2)[C@H](C)CN([C@@H](C)CO)C(=O)c2cc(NC(=O)Nc3ccc4c(c3)OCO4)ccc2O1	–	101	-86	–	96	117	–	–
COc1ccc2c3c([nH]c2c1)[C@H](CO)N(Cc1ccccc1)CC31CN(C(C)=O)C1	–	·	–	·	·	·	·	·
O=C(Nc1cccc(F)c1)N[C@@H]1CC[C@H](CCNS(=O)(=O)c2cccc(Cl)c2)O[C@H]1CO	–	114.7	-88.4	–	–	–	–	–
N#C[C@@H]1[C@H](c2ccc(C#CC3CCCC3)cc2)[C@@H](CO)N1C(=O)c1cccc(F)c1	–	·	–	·	·	·	·	·
C[C@@H]1CN([C@H](C)CO)C(=O)c2cc(NC(=O)c3ccccc3)ccc2O[C@@H](C)CCCCO[C@H]1CN(C)S(=O)(=O)c1ccc(Cl)cc1	–	–	-85.0	·	·	·	·	·
Cc1cccc(S(=O)(=O)N2CCCCN3[C@H](C2)[C@@H](c2ccc(C#CC4CC4)cc2)[C@@H]3CO)c1	–	–	–	·	·	·	·	·
CC1OC(O[C@H]2[C@@H](O)C[C@@]3(C)C(CC[C@]4(C)C3CC=C3[C@@H]5CC(C)(C)CC[C@]5(C(=O)OC5OC(C)C(OC6OCC(OC7OCC(O)C(OC8OCC(O)C(O)C8O)C7O)C(O)C6O)C(O)C5O)CC[C@]34C)[C@]2(C)CO)C(O)C(OC2OC(CO)C(O)C(O)C2O)C1O (stereo partly specified)	·	·	·	–	·	·	·	·
C[C@H](CO)N1C[C@H](C)[C@H](CN(C)Cc2ccc3c(c2)OCO3)Oc2ccc(NC(=O)Nc3cccc4ccccc34)cc2C1=O	–	105	–	–	?	104	–	67
COc1cccc(NC(=O)N(C)C[C@H]2Oc3cc(-c4ccccc4F)ccc3S(=O)(=O)N([C@H](C)CO)C[C@H]2C)c1	·	96	–	·	110	–	–	–
CCc1ccc(OCc2ccccc2C(=O)Nc2ccc3nc(C)cc(N)c3c2)cc1	·	·	·	–	·	·	·	·
C[C@H](NC(=O)C[C@H]1CC[C@@H](NS(=O)(=O)c2cccc(F)c2)[C@@H](CO)O1)c1ccccc1	–	–	–	–	·	·	·	·
COc1ccccc1NC(=O)N[C@H]1CC[C@@H](CCNS(=O)(=O)c2ccc(C)cc2)O[C@H]1CO	–	·	–	·	·	·	·	·
C[C@@H]1CCCCO[C@H](CN(C)C(=O)Nc2ccc(C(F)(F)F)cc2)[C@H](C)CN([C@@H](C)CO)C(=O)c2cc(N(C)C)ccc2O1	–	–	–	–	·	·	·	·
SMILES	GASC1 inh	T cruzi growth-1	Pf Dd2 inh	IDH1 mut inh	T cruzi growth-2	T cruzi growth-3	3T3 cytotox	NIH3T3 tox 2
C[C@H](CO)N1C[C@H](C)[C@@H](CN(C)C(=O)Nc2ccc(C(F)(F)F)cc2)Oc2c(NC(=O)c3nc4ccccc4s3)cccc2C1=O	–	92	–	–	–	–	–	64
CNC[C@@H]1Oc2cc(C#Cc3ccncc3)ccc2S(=O)(=O)N([C@@H](C)CO)C[C@@H]1C	–	·	–	–	·	·	·	·
Cc1noc(C)c1S(=O)(=O)Nc1ccc2c(c1)C(=O)N([C@H](C)CO)C[C@H](C)[C@@H](CN(C)S(=O)(=O)c1cn(C)cn1)OCCCC[C@H](C)O2	–	–	–	·	·	·	·	·
C[C@@H]1CN([C@@H](C)CO)C(=O)Cc2cc(NC(=O)Nc3ccccc3)ccc2O[C@H]1CN(C)Cc1ccc(C(=O)Nc2ccccc2N)cc1	–	·	–	–	·	·	·	·
O=C(NCCCN1CCOCC1)[C@H]1[C@H](CO)[C@H]2Cn3c(cccc3=O)[C@@H]1N2C(=O)NC1CCCC1	–	–	·	·	·	·	·	·
CO[C@@H]1CN(C)C(=O)c2ccc(NC(=O)Cc3ccccc3)cc2OC[C@@H](C)N(CCc2ccccc2)C[C@H]1C	–	99	–	–	100	104	–	–
C[C@H](CO)N1C[C@H](C)[C@@H](CN(C)C(=O)Nc2ccccc2)Oc2cc(C#Cc3ccccc3)ccc2S1(=O)=O	–	118	–	–	105	–	–	–
O=C(NCC[C@@H]1CC[C@H](NC(=O)c2ccncc2)[C@H](CO)O1)Nc1ccc(Cl)cc1	–	101	–	–	97	–	–	–
C[C@H](CO)N1C[C@H](C)[C@@H](CN(C)C(=O)Cc2ccncc2)Oc2cc(C#CC3CC3)ccc2S1(=O)=O	–	97.5	–	?	101.9	–	–	–
